Experimental data gathered from unrelated publications.
Compare with care: the assays were run in different laboratories.
PKN3: Serine/threonine-protein kinase N3 (PKN3, Homo sapiens, UniProt Q6P5Z2)
ADORA2B: Adenosine receptor A2b (ADORA2B, Homo sapiens, UniProt P29275)
CFTR: Cystic fibrosis transmembrane conductance regulator (CFTR, Homo sapiens, UniProt P13569)

| Compound | target | test | conditions | inhibition [%] |
| --- | --- | --- | --- | --- |
| Cn1cnc(Br)c1C1=CN(c2ncnc3[nH]cnc23)CCS1 | PKN3 | enzyme activity, inhibitor, radiometric | 50 nM | 29.2 |
| CCN(c1cc(C#CCN2CCOCC2)cc(C(=O)NCc2c(C)cc(C)[nH]c2=O)c1C)[C@H]1CC[C@H](N(C)CCOC)CC1 | Histone-lysine N-methyltransferase NSD2 (NSD2, Homo sapiens, UniProt O96028) | enzyme activity, inhibitor | 1 µM | 26 |
| CN(C)C1CCN(CC#Cc2nn(C3CCCC3)c3nc(NCc4ccccc4)ncc23)C1 (stereo not shown) | Dual specificity protein kinase CLK2 (CLK2, Homo sapiens, UniProt P49760) | enzyme activity, inhibitor, FRET | 10 µM | 33 |
| C=CN1CCCn2c1nc1c2c(=O)n(C)c(=O)n1C | ADORA2B | ligand displacement, radioligand | 10 µM, cell membranes | 1 |
| CC(/C=C/C(=O)NO)=C\[C@@H](C)C(=O)c1ccc(N(C)C)cc1 | Histone deacetylase 11 (HDAC11, Homo sapiens, UniProt Q96DB2) | enzyme activity, inhibitor, fluorescence | 20 µM | < 50 |
| O=C(c1ccc(F)cc1)N(Cc1ccccc1)C1CCCCC1 | Muscarinic acetylcholine receptor M1 (CHRM1, Homo sapiens, UniProt P11229) | cell-free assay | 10 µM | -1 |
| O=C(CNc1cccc2ccccc12)NN=Cc1cc(Br)c(O)c(Br)c1 | CFTR | ion current, inhibitor | 50 µM | 87 |
| CC(C)CC(C)N1CCCn2c1nc1c2c(=O)n(C)c(=O)n1C (stereo not shown) | ADORA2B | ligand displacement, radioligand | 10 µM, cell membranes | 1 |
| CC(C)OC(=O)NC(C)(C)c1csc(-c2ccc(F)cc2)n1 | N-terminal Xaa-Pro-Lys N-methyltransferase 1 (Homo sapiens, UniProt Q9BV86) | enzyme activity, inhibitor, fluorescence | 100 µM | < 50 |
| CC(Nc1ccc2ccccc2c1)C(=O)NN=Cc1cc(Br)c(O)c(Br)c1 (stereo not shown) | CFTR | ion current, inhibitor | 50 µM | 80 |
| C=CCN1CCCn2c1nc1c2c(=O)n(C)c(=O)n1C | ADORA2B | ligand displacement, radioligand | 10 µM, cell membranes | 6 |
| Cc1ccc(NCC(=O)NN=Cc2cc(Br)c(O)c(Br)c2O)cc1 | CFTR | ion current, inhibitor | 50 µM | 79 |
| C#CCN1CCCn2c1nc1c2c(=O)n(C)c(=O)n1C | ADORA2B | ligand displacement, radioligand | 10 µM, cell membranes | 29 |
| COc1cc(NC(C)=O)c(Cl)cc1C(=O)Nc1nccs1 | Prostaglandin E2 receptor EP2 subtype (PTGER2, Homo sapiens, UniProt P43116) | cell-free assay | 10 µM | 36.3 |
| CCCCCC(C)N1CCCn2c1nc1c2c(=O)n(C)c(=O)n1C (stereo not shown) | ADORA2B | ligand displacement, radioligand | 10 µM, cell membranes | -3 |
| CC(=NNC(=O)CNc1ccc2ccccc2c1)c1cc(Br)c(O)c(Br)c1O | CFTR | ion current, inhibitor | 50 µM | 81 |
| O=C(c1ccc(Cl)cc1)N(Cc1ccccc1)C1CCCCC1 | ADORA2B | cell-free assay | 10 µM | -5.4 |
| Cn1cncc1C1=CN(c2ncnc3[nH]cnc23)CCS1 | PKN3 | enzyme activity, inhibitor, radiometric | 50 nM | 18.6 |
| CCCC(C)N1CCCn2c1nc1c2c(=O)n(C)c(=O)n1C (stereo not shown) | ADORA2B | ligand displacement, radioligand | 10 µM, cell membranes | 0 |
| O=C(CNc1ccc(Cl)cc1)NN=Cc1cc(Br)c(O)c(Br)c1O | CFTR | ion current, inhibitor | 50 µM | 91 |
| CN1CCCn2c1nc1c2c(=O)n(C)c(=O)n1C | ADORA2B | ligand displacement, radioligand | 10 µM, cell membranes | 6 |
| O=C(CNc1cccc2ccccc12)NN=Cc1cc(Br)c(O)c(Br)c1O | CFTR | ion current, inhibitor | 50 µM | 86 |
